Test results from ChEMBL document CHEMBL1136179, “Prolylisoxazoles: potent inhibitors of prolyloligopeptidase with antitrypanosomal activity” (Bioorg Med Chem Lett, 2003).
In brackets after ≈: the same amount, converted by molar mass. One block for each molecule: values may come before it.

Tests used:
Leishmania donovani [1] = assay: Antiprotozoal activity against Leishmania donovani L82 was determined; assay type: functional; settings: read-out: ED50 (the source's name)
In short: (§1)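 Leishmania donovani strain L82 was tested against test compounds, with pentostam as the reference drug.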

KB [2] = assay: Toxicity in T. b. rhodesiense STIB900 infected KB cells; assay type: functional; settings: Homo sapiens, read-out: ED50 (the source's name)
In short: (§2)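 Cytotoxicity was measured on KB cells, with podophyllotoxin as the reference drug.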

KB [3] = assay: Toxicity in Trypanosoma cruzi Lac Z infected KB cells; assay type: functional; settings: Homo sapiens, read-out: ED50 (the source's name); in short: as §2
KB [4] = assay: Toxicity in Leishmania donovani L82 infected KB cells; assay type: functional; settings: Homo sapiens, read-out: ED50 (the source's name); in short: as §2
Leishmania donovani [5] = assay: Antiprotozoal activity against Leishmania donovani L82 at a dose of 30 ug/mL. Compound was toxic to host macrophages; assay type: functional; in short: as §1
Leishmania donovani [6] = assay: Antiprotozoal activity against Leishmania donovani L82 at a dose of 3 ug/mL.; assay type: functional; in short: as §1
Leishmania donovani [7] = assay: Antiprotozoal activity against Leishmania donovani L82 at a dose of 10 ug/mL.; assay type: functional; in short: as §1
Trypanosoma cruzi [8] = assay: Antiprotozoal activity against Trypanosoma cruzi Lac Z was determined; assay type: functional; settings: read-out: ED50 (the source's name)
In short: (§3)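 Trypanosoma cruzi of the Lac Z strain was tested, with benznidazol as the reference drug.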

[9] = system: Trypanosoma brucei rhodesiense; assay: Antiprotozoal activity against T. b. rhodesiense STIB900 at a dose of 10 ug/mL.; assay type: functional
In short: (§4)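 Trypanosoma brucei rhodesiense strain STIB900 was tested, with pentamidine as the reference drug.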

[10] = system: Trypanosoma brucei rhodesiense; assay: Antiprotozoal activity against T. b. rhodesiense STIB900 at a dose of 1 ug/mL.; assay type: functional; in short: as §4
[11] = system: Trypanosoma brucei rhodesiense; assay: Antiprotozoal activity against T. b. rhodesiense STIB900 at a dose of 3 ug/mL.; assay type: functional; in short: as §4
[12] = system: Trypanosoma brucei rhodesiense; assay: Antiprotozoal activity against T. b. rhodesiense STIB900 was determined; assay type: functional; settings: read-out: ED50 (the source's name); in short: as §4
Trypanosoma cruzi [13] = assay: Antiprotozoal activity against Trypanosoma cruzi Lac Z at a dose of 1 ug/mL.; assay type: functional; in short: as §3
Trypanosoma cruzi [14] = assay: Antiprotozoal activity against Trypanosoma cruzi Lac Z at a dose of 30 ug/mL. Compound was toxic to host macrophages; assay type: functional; in short: as §3
Trypanosoma cruzi [15] = assay: Antiprotozoal activity against Trypanosoma cruzi Lac Z at a dose of 3 ug/mL.; assay type: functional; in short: as §3
Trypanosoma cruzi [16] = assay: Antiprotozoal activity against Trypanosoma cruzi Lac Z at a dose of 10 ug/mL.; assay type: functional; in short: as §3
[17] = system: Trypanosoma brucei rhodesiense; assay: Antiprotozoal activity against T. b. rhodesiense STIB900 at a dose of 30 ug/mL
Prolyl endopeptidase = biological target: T1, Prolyl endopeptidase (Homo sapiens, UniProt P48147); assay: In vitro inhibitory activity determined against prolyl oligopeptidase (PO) in human; Moderately active
T1 sequence (P48147 whole entry): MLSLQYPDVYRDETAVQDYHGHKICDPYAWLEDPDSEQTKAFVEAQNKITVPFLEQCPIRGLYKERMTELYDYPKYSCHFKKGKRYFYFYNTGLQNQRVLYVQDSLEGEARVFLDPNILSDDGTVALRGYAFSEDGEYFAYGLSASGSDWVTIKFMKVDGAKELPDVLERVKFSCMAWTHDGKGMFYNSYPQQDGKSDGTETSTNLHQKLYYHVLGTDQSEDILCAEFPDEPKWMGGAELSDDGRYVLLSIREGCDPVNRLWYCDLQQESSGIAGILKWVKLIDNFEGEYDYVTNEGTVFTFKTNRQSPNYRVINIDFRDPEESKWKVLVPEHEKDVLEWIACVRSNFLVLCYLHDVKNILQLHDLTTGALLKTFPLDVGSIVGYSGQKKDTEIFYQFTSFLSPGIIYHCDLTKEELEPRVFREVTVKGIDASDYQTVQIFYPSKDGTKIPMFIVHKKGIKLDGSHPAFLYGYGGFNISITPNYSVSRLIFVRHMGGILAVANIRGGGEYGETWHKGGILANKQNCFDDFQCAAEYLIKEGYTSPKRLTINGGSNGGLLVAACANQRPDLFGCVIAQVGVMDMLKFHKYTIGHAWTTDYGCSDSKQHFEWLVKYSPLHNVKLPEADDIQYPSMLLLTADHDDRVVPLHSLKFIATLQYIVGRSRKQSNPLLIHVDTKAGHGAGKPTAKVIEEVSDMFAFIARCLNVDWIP

Leishmania donovani [18] = assay: Antiprotozoal activity against Leishmania donovani was determined; settings: read-out: ED50
KB [19] = assay: Toxicity in Leishmania donovani infected KB cells; assay type: functional; settings: Homo sapiens, read-out: ED50 (the source's name); in short: as §2
KB [20] = assay: Toxicity in Trypanosoma cruzi infected KB cells; assay type: functional; settings: Homo sapiens, read-out: ED50 (the source's name); in short: as §2
Leishmania donovani [21] = assay: Antiprotozoal activity against Leishmania donovani at a dose of 10 ug/mL.; assay type: functional; in short: as §1
Leishmania donovani [22] = assay: Antiprotozoal activity against Leishmania donovani at a dose of 30 ug/mL. Compound was toxic to host macrophages; assay type: functional; in short: as §1
Leishmania donovani [23] = assay: Antiprotozoal activity against Leishmania donovani at a dose of 3 ug/mL.; assay type: functional; in short: as §1
Trypanosoma cruzi [24] = assay: Antiprotozoal activity against Trypanosoma cruzi was determined; assay type: functional; settings: read-out: ED50 (the source's name); in short: as §3
[25] = system: Trypanosoma brucei rhodesiense; assay: Antiprotozoal activity against T. b. rhodesiense at a dose of 10 ug/mL.; assay type: functional; in short: as §4
[26] = system: Trypanosoma brucei rhodesiense; assay: Antiprotozoal activity against T. b. rhodesiense at a dose of 1 ug/mL.; assay type: functional; in short: as §4
[27] = system: Trypanosoma brucei rhodesiense; assay: Antiprotozoal activity against T. b. rhodesiense at a dose of 3 ug/mL.; assay type: functional; in short: as §4
[28] = system: Trypanosoma brucei rhodesiense; assay: Antiprotozoal activity against T. b. rhodesiense was determined; assay type: functional; settings: read-out: ED50 (the source's name); in short: as §4
Trypanosoma cruzi [29] = assay: Antiprotozoal activity against Trypanosoma cruzi at a dose of 10 ug/mL.; assay type: functional; in short: as §3
Trypanosoma cruzi [30] = assay: Antiprotozoal activity against Trypanosoma cruzi at a dose of 1 ug/mL.; assay type: functional; in short: as §3
Trypanosoma cruzi [31] = assay: Antiprotozoal activity against Trypanosoma cruzi at a dose of 30 ug/mL. Compound was toxic to host macrophages; assay type: functional; in short: as §3
Trypanosoma cruzi [32] = assay: Antiprotozoal activity against Trypanosoma cruzi at a dose of 3 ug/mL.; assay type: functional; in short: as §3
KB [33] = assay: Toxicity in T. b. rhodesiense infected KB cells; assay type: functional; settings: Homo sapiens, read-out: ED50 (the source's name); in short: as §2
[34] = system: Trypanosoma brucei rhodesiense; assay: Antiprotozoal activity against T. b. rhodesiense at a dose of 30 ug/mL

EC50 (Leishmania donovani [1]): 13.1 µg/mL (≈ 24.7 µM)
EC50 (Trypanosoma cruzi [8]): 4.7 µg/mL (≈ 8.87 µM)
EC50 [12]: 5.5 µg/mL (≈ 10.4 µM)
Structure (SMILES): O=C(c1cc(COCc2ccccc2)on1)[C@@H]1CCCN1C(=O)[C@@H]1CCCN1C(=O)CCCc1ccccc1
EC50 (KB [2]): > 300 µg/mL
EC50 (KB [3]): > 300 µg/mL
EC50 (KB [4]): > 300 µg/mL
inhibition at 30 µg/mL (Leishmania donovani [5]): 100%
inhibition at 3 µg/mL (Leishmania donovani [6]): 0%
inhibition at 10 µg/mL (Leishmania donovani [7]): 6.9%
inhibition at 10 µg/mL [9]: 95.5%
inhibition at 1 µg/mL [10]: 0.9%
inhibition at 3 µg/mL [11]: 6.9%
inhibition at 1 µg/mL (Trypanosoma cruzi [13]): 16%
inhibition at 30 µg/mL (Trypanosoma cruzi [14]): 86.7%
inhibition at 3 µg/mL (Trypanosoma cruzi [15]): 42.6%
inhibition at 10 µg/mL (Trypanosoma cruzi [16]): 69.4%
inhibition at 30 µg/mL [17]: 99.9%

IC50 (Prolyl endopeptidase): > 1000 nM
Structure (SMILES): COC(=O)c1onc(C(=O)[C@@H]2CCCN2C(=O)[C@@H]2CCCN2C(=O)OCc2ccccc2)c1C(=O)OC

EC50 (Leishmania donovani [18]): 13.5 µg/mL (≈ 28.5 µM)
EC50 (Trypanosoma cruzi [24]): 6.7 µg/mL (≈ 14.1 µM)
EC50 [28]: 2.2 µg/mL (≈ 4.65 µM)
Structure (SMILES): O=C(c1cc(-c2ccccc2)on1)[C@@H]1CCCN1C(=O)[C@@H]1CCCN1C(=O)OCc1ccccc1
EC50 (KB [19]): 23 µg/mL (≈ 48.6 µM)
EC50 (KB [20]): 23 µg/mL (≈ 48.6 µM)
inhibition at 10 µg/mL (Leishmania donovani [21]): 1.8%
inhibition at 30 µg/mL (Leishmania donovani [22]): 100%
inhibition at 3 µg/mL (Leishmania donovani [23]): 0%
inhibition at 10 µg/mL [25]: 99.8%
inhibition at 1 µg/mL [26]: 7.7%
inhibition at 3 µg/mL [27]: 83.4%
inhibition at 10 µg/mL (Trypanosoma cruzi [29]): 59.9%
inhibition at 1 µg/mL (Trypanosoma cruzi [30]): 10.8%
inhibition at 30 µg/mL (Trypanosoma cruzi [31]): 86.7%
inhibition at 3 µg/mL (Trypanosoma cruzi [32]): 29%
EC50 (KB [33]): 23 µg/mL (≈ 48.6 µM)
inhibition at 30 µg/mL [34]: 99.9%
